High-throughput results deposited in PubChem by several laboratories.
WT yeast gro inh – growth inhibition of WT yeast, mitochondrial fusion screen; AID 1362; mitochondrial fusion phenotypic screen, WT strain; inhibition, % at 10 µM; 190,000 compounds, 2.1% hits; in the data active means inhibition above about 58%; tested in S. cerevisiae
ABCB1 inh – inhibitors of human ABCB1 transporter, ABCG2 counter-screen; P08183; CCRF-Adr cells, JC-1 efflux, flow cytometry; inhibition, % at 6.6 µM; 190,000 compounds, 0.067% hits; AID 1326; in the data active means inhibition above about 40%;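 further: higher value means more JC-1 retained so stronger ABCB1 efflux block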
L major viab – reduces viability of Leishmania major promastigotes; resazurin fluorescence viability; 200,000 compounds, 9% hits; inhibition, % at 10 µM; in the data active means inhibition above about 50%;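 further: promastigotes grown with compound for 44 hours at 28 °C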
ABCG2 inh – blocks JC-1 efflux by human ABCG2 transporter | Q9UNQ0 | IgMXP3 cells, flow cytometry | 190,000 compounds, 0.1% hits | inhibition, % at 6.6 µM;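 active means inhibition above 80%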
Target sequence (Q9UNQ0 whole entry, looked up): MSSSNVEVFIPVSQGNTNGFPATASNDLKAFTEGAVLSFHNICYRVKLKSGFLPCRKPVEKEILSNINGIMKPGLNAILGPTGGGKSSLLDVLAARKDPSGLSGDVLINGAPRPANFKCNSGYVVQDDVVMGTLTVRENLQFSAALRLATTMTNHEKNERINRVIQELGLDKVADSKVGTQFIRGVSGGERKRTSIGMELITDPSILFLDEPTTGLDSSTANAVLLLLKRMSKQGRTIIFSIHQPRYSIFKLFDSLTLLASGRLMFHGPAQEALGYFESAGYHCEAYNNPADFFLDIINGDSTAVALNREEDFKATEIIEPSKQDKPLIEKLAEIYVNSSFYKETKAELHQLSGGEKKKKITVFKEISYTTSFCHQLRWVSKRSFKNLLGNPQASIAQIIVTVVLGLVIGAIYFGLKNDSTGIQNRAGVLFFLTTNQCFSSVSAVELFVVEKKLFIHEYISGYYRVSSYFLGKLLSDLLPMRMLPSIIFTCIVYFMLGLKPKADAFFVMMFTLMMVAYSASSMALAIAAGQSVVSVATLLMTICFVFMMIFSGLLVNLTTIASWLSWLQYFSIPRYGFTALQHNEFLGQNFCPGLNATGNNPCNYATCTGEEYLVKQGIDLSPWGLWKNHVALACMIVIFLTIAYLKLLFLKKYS
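Test system: IgMXP3 cells (ABCG2) mixed with DDAO far-red-labelled CCRF-Adr cells (ABCB1). Reagent: JC-1 transporter substrate. Compound dosing: single test compound dose, 6.6 µM final. Times: 10 min compound exposure, 25 °C. Detection: flow cytometry of retained JC-1 fluorescence. Read-out basis: efflux inhibition in percent versus controls. Controls: nicardipine and DMSO wells.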
RAM inhibit – blocks the yeast RAM network | S. cerevisiae dse1pr::URA3 reporter, 5-FOA growth OD615, 2 d; analog-sensitive cbk1-as2 kinase mutant strain | inhibition, % at 50 µM | 190,000 compounds, 1.8% hits | AID 868;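 active means inhibition above a set limit, 3 SD over mean compound inhibition, cut at about 8.4% in these data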;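 further: inhibition rescues growth on 5-FOA so higher OD means more RAM inhibition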
Each line names hits and unclear results; the compound was inactive in the other large screens. The list is not random: actives were taken first. Their share in the collection is about 12%.

S=C(NCCCN1CCOCC1)Nc1cccc(-c2nnc3n2CCCCC3)c1	none
Cn1cc(CN2CCN(CCc3ccccc3)C(CCO)C2)cn1 (stereo not given)	none
CN(CCCNC(=O)Cn1cccc1C(=O)c1ccccc1)C1CCCCC1	none
CCOc1ccc(-c2csc(Cn3c(CN4CCN(C)CC4)nc4ccccc4c3=O)n2)cc1	none
CCC(C)NC(=S)N1CCN(Cc2ccc3c(c2)OCO3)CC1 (stereo not given)	none
CCN(CC)c1ccc2c(Cl)c(Br)c(=O)oc2c1	WT yeast gro inh 77, L major viab 69
COC(=O)c1cn(NC(=O)Cn2nc([N+](=O)[O-])c(Br)c2C)c(=O)c2ccccc12	none
Clc1cc(Br)ccc1OCCCn1ccnc1	L major viab 97
Cc1ccccc1C(=O)O/N=C(\N)c1ccncc1	none
CNC(=O)C12N=CNN=C1N(C)C(=O)N2C (stereo not given)	none
CCC(C)N(C(=O)CSc1ccc(NC(C)=O)cc1)C1CCS(=O)(=O)C1 (stereo not given)	none
CCOC(=O)C1CCN(C2CCN(Cc3nc(-c4ccccc4)no3)CC2)CC1	L major viab 80
COc1ccc(NC(=O)c2c3c(nc4ccccc24)CCC3)cc1S(=O)(=O)N1CCOCC1	none
C=CCSc1nc2sc3c(c2c(=O)n1CC)CCc1ccccc1-3	RAM inhibit 9.2
N#C/C(=C\c1ccncc1)c1nc2ccccc2c(=O)[nH]1	none
Cc1cc(C)cc(OCC(=O)OCC(=O)Nc2c(C)n(C)n(-c3ccccc3)c2=O)c1	none
COc1ccc(C)cc1NC(=O)CCN1CC(C)OC(C)C1 (stereo not given)	none
Cc1nc(C)c(-c2csc(Nc3ccc(F)cc3)n2)s1	WT yeast gro inh 73
O=[N+]([O-])c1cc(S(=O)(=O)c2ccc(N3CCCCC3)c([N+](=O)[O-])c2)ccc1N1CCCCC1	L major viab 95.2
NNC(=S)NCc1ccc2c(c1)OCO2	none
CCOc1ccccc1NC(=O)CSc1ccccc1	none
O=C(Nc1nnc(C2CC2)s1)c1cc(-c2ccccc2)nn1-c1ccccc1	WT yeast gro inh 70
COc1ccc(S(=O)(=O)Nc2ccc(C)cc2)cc1OC	none
CCCCSc1ccc2nc(-c3ccc(C#N)cc3)cn2c1	none
COc1cccc(CNC23CC4CC(CC(C4)C2)C3)c1OCc1ccccc1	L major viab 92
O=c1cc(CN2CCN(c3ccccc3)CC2)c2cc(O)c(-c3ccccc3)cc2o1	L major viab 73.3
O=[N+]([O-])c1ccc(C(O)C23CN4CN(CN(C4)C2)C3)cc1 (stereo not given)	none
O=C(CCSc1ccc(Cl)cc1)NC12CC3CC(CC(C3)C1)C2	WT yeast gro inh 82.7
COc1ccc(C(=S)N2CCN(C)CC2)cc1Br	L major viab 92
Cc1ccc(S(=O)(=O)/N=C2\SC(CC(=O)Nc3ccc(F)cc3)C(=O)N2c2ccccc2)cc1 (stereo not given)	L major viab 63.4
Cc1[nH]nc(N)c1N=Nc1ccc(Br)cc1	none
CCn1c(=O)n(CC(=O)Nc2ccc(F)cc2)c(=O)c2ccccc21	none
CCCCCCn1c(-c2ccco2)nc2oc3cc(OC)ccc3c(=O)c2c1=O	L major viab 52
COc1cccc(NC(=S)N(CCN2CCCCC2)Cc2ccco2)c1	none
CCNC(=O)/C(C#N)=C/c1c(N2CCOCC2)nc2ccccn2c1=O	none
FC(F)(F)c1ccccc1C1C2=C(Nc3ncnn31)c1ccccc1CCC2 (stereo not given)	L major viab 95.9
O=C(COc1ccccc1-c1ccccc1)NCc1cccc(Cl)c1	WT yeast gro inh 78
Cc1c(C(=O)N2CCN(c3ccc(C(F)(F)F)cn3)CC2)oc2ccccc12	WT yeast gro inh 71
CCOc1ccc2nc(NC3=NC(c4ccc(OC)cc4)CC(=O)N3)nc(C)c2c1 (stereo not given)	none
CC1(c2ccc(Cl)cc2)NC(=O)N(CC(=O)NC(=O)NCc2ccco2)C1=O (stereo not given)	none
O=C1C2C3C=CC(CO)(O3)C2C(=O)N1c1ccccc1-c1ccccc1 (stereo not given)	WT yeast gro inh 69
COc1cc(NC(=O)c2c(F)cccc2F)c(Cl)cc1Cl	none
COc1ccc(N(CC(=O)Nc2cc(OC)ccc2OC)S(=O)(=O)c2c(C)nn(C)c2C)cc1	L major viab 100
O=C(Oc1ccc(/C=N/Nc2nc(N3CCCCC3)nc(N3CCCCC3)n2)cc1)c1ccco1	none
CC(C)OC(=O)CC(=O)CSc1nc2c(c(-c3cccs3)c1C#N)CCC2	RAM inhibit 10
COc1ccc(N2CCN(C(c3cccc(OC)c3OC)c3nnnn3C3CCCC3)CC2)cc1 (stereo not given)	L major viab 71.5
CCN(CC#CCC(O)(c1ccccc1)C1CCCC1)C(C)C (stereo not given)	L major viab 67.5
N#Cc1ccc(CSc2nnc(-c3ccncc3)n2CCc2ccccc2)cc1	L major viab 90.2
CCOC(=O)c1cc2c(nc1C)-c1cc(Cl)cc(Cl)c1OC2O (stereo not given)	none
CC(C)c1csc(CN2CCN(CCc3ccccc3)C(CCO)C2)n1 (stereo not given)	L major viab 88.8
CCCCNC(=O)/C(C#N)=C/c1ccc2c(c1)OCCO2	none
CCCc1cc(C(=O)N2CCN(c3ccccc3C)CC2)cs1	none
CCn1c(/C=C2/C(=O)N(C)c3ccccc32)nc2ccccc2c1=O	none
Cc1ccc(CSc2nnc3c(n2)OC2(Nc4ccccc4-3)C(=O)Nc3ccc(F)cc32)cc1 (stereo not given)	WT yeast gro inh 70
COc1cc2c(=O)n(-c3ccc(C)cc3)c(=O)n(CC(=O)c3ccc4c(c3)OCO4)c2cc1OC	RAM inhibit 9.1
CCOC(=O)c1c(-c2ccc(C)cc2)csc1NC(=O)CCN1CCOCC1	L major viab 97.2
Cc1ccccc1C(=O)Nc1ccc(-c2nc3ccc(C(=O)c4ccccc4)cc3[nH]2)cc1	L major viab 98
Cc1cccc(NS(=O)(=O)c2ccc(C3CCCCC3)cc2)c1	WT yeast gro inh 74
COc1ccc([N+](=O)[O-])cc1N(CC(O)CN1CCCCC1)S(=O)(=O)c1ccc(C)cc1 (stereo not given)	L major viab 55.9
Cc1cc(CNC(=O)COc2ccc(F)cc2Cl)cc(C)c1O	RAM inhibit 10.0
CCc1cc(C(=O)N2CCCC(CNC(=O)c3ccc(-c4ccccc4)cc3)C2)no1 (stereo not given)	none
CN(C)c1ccc(/C=C2\SC(=O)N(CC(O)Cn3c4ccccc4c4ccccc43)C2=O)cc1 (stereo not given)	none
CCCCOc1ccc(C(C)NC(=O)C2CCCN(S(=O)(=O)CCC)C2)cc1 (stereo not given)	none
CC(=O)N=c1n(C)c2ccccc2n1CCOc1ccccc1	none
COc1cc(SC#N)ccc1N=Cc1c(C)[nH]n(-c2ccc(C)c(C)c2)c1=O	L major viab 99
COc1ccc(NC(=O)CCN2C(=O)c3ccc([N+](=O)[O-])cc3C2=O)c(OC)c1	L major viab 89.9
COc1ccc(CNCc2ccco2)cc1OCc1ccccc1	L major viab 99.8
O=C(NCCO)c1ccc2nc(-c3ccco3)c(-c3ccco3)nc2c1	none
